Reference: ChEMBL document CHEMBL1156908, “Characterization of tunable piperidine and piperazine carbamates as inhibitors of endocannabinoid hydrolases” (J Med Chem, 2010)
Active and inactive are the calls of the source. The rule behind the calls is not given here.

What was measured:
[1] = biological target: T1, Patatin-like phospholipase domain-containing protein 6 (Mus musculus) (UniProt Q3TRM4); assay: Inhibition of NTE in mouse brain membrane at 100 uM; type: cell membranes
T1 sequence (whole entry): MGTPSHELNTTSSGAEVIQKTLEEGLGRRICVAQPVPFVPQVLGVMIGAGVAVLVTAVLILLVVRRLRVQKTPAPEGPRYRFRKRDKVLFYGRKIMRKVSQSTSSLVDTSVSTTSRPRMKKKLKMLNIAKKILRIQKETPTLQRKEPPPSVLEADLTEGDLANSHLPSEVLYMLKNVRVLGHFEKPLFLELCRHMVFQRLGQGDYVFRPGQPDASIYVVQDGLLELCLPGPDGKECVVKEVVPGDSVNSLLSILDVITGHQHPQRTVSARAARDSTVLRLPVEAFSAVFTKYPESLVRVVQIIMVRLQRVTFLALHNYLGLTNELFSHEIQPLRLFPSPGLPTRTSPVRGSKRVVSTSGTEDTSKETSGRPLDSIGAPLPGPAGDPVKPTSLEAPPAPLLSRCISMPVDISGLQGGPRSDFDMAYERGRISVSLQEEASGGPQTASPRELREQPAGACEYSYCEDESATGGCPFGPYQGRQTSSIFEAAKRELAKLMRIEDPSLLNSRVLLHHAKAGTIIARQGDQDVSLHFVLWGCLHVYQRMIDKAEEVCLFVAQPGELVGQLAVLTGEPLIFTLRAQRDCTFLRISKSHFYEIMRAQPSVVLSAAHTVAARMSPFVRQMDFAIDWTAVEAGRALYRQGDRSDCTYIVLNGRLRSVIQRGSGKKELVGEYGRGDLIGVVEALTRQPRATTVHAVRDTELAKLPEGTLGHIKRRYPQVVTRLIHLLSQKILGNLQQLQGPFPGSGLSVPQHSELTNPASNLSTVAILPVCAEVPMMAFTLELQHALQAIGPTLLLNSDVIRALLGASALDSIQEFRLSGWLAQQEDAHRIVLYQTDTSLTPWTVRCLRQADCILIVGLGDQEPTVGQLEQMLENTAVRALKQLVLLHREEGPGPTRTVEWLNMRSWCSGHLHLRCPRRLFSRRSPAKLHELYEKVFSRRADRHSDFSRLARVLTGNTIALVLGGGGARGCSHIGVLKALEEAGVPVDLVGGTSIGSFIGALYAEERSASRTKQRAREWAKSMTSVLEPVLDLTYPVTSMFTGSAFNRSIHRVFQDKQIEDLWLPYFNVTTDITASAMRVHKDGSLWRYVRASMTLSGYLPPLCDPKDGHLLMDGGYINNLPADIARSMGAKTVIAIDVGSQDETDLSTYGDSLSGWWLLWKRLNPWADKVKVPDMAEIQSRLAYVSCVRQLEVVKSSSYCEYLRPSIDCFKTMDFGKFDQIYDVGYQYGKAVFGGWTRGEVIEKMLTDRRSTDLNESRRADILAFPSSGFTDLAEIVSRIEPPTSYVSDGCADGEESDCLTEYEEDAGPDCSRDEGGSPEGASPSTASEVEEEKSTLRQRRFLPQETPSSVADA
Summary of the method: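 Competitive ABPP on mouse brain membrane proteome at 1 mg/ml in PBS. Inhibitor at 100 μM for 30 min at 37°C, then FP-rhodamine 1 μM final for 30 min at 25°C. SDS-PAGE and in-gel fluorescence scanning. Percent loss of NTE band labeling.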

Monoglyceride lipase = biological target: T2, Monoglyceride lipase (Mus musculus, UniProt O35678); assay: Inhibition of MAGL in mouse brain membrane; type: cell membranes
T2 sequence (O35678 whole entry): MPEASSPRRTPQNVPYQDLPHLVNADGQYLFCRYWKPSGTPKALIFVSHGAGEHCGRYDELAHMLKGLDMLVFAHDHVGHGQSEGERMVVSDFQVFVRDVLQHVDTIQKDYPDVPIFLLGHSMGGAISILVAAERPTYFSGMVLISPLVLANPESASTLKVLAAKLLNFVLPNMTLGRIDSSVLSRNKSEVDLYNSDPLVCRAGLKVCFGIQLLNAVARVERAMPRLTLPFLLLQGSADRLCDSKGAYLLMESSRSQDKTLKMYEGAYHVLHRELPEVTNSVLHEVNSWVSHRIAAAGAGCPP
Summary of the method: (§1)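 Mouse brain membrane fraction (Dounce homogenized in PBS pH 7.5, 1,400 × g debris spin, 64,000 × g 45 min pellet, resuspended) at 1 mg/ml in PBS. Inhibitor preincubated 30 min at 37°C, then FP-rhodamine 1 μM final for 30 min at 25°C. SDS-PAGE with in-gel fluorescence scanning. IC50 from fitted integrated band intensities, mean of at least triplicates.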

[2] = biological target: T3, Patatin-like phospholipase domain-containing protein 6 (Mus musculus, UniProt Q3TRM4); assay: Inhibition of NTE in mouse brain membrane; type: cell membranes; summary of the method: as §1
T3 sequence (Q3TRM4 whole entry): T1 sequence (whole entry)

[3] = biological target: T4, Monoacylglycerol lipase ABHD6 (Mus musculus, UniProt Q8R2Y0); assay: Inhibition of ABHD6 in mouse brain membrane; type: cell membranes; summary of the method: as §1
T4 sequence (Q8R2Y0 whole entry): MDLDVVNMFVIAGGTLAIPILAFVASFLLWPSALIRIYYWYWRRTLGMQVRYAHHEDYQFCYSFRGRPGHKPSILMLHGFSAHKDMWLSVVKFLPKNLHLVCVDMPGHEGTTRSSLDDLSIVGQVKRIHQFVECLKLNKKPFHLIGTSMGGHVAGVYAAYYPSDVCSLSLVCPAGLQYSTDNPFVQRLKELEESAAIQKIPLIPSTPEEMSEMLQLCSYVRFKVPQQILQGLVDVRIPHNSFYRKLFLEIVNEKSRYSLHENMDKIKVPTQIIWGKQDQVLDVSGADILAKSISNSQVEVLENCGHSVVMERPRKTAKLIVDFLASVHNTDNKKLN

[4] = biological target: T5, Fatty-acid amide hydrolase 1 (Mus musculus, UniProt O08914); assay: Inhibition of FAAH in mouse brain membrane; type: cell membranes; summary of the method: as §1
T5 sequence (O08914 whole entry): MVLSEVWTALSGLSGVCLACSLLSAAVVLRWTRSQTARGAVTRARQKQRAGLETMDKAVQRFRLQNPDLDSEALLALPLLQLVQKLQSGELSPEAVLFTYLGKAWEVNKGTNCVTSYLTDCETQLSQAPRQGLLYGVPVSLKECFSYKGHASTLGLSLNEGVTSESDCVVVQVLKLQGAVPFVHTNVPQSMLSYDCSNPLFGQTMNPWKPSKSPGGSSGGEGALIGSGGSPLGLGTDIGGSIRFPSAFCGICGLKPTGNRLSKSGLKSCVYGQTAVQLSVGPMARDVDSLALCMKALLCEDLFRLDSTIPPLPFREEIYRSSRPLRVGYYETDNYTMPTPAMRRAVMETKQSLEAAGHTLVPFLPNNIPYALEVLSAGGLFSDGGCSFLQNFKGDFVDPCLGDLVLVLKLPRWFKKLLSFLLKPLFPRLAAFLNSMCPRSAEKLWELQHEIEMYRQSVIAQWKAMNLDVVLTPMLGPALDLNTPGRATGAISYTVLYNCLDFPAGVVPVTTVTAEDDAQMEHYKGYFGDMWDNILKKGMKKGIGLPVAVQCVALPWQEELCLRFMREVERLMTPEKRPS

Mus musculus [5] = assay: In vivo inhibition of MAGL in mouse at 20 mg/kg, ip; type: functional, organism-based; set-up: dose 20 mg/kg
Mus musculus [6] = assay: In vivo inhibition of MAGL in mouse at 100 mg/kg, po; type: functional, organism-based; set-up: dose 100 mg/kg
Mus musculus [7] = assay: In vivo inhibition of FAAH in mouse at 20 mg/kg, ip; type: functional, organism-based; set-up: dose 20 mg/kg
Mus musculus [8] = assay: Toxicity in mouse assessed as death at 20 mg/kg, ip for 6 days; type: organism-based; set-up: dose 20 mg/kg, route intraperitoneal; conditions: in vivo, 144 h
Mus musculus [9] = assay: In vivo inhibition of FAAH in mouse at 100 mg/kg, po; type: functional, organism-based; set-up: dose 100 mg/kg

| Compound | inhibition [1] | IC50 (Monoglyceride lipase) | IC50 [2] | IC50 [3] | IC50 [4] | Activity (Mus musculus [5]) | Activity (Mus musculus [6]) | Activity (Mus musculus [7]) | Activity (Mus musculus [8]) | Activity (Mus musculus [9]) |
| --- | --- | --- | --- | --- | --- | --- | --- | --- | --- | --- |
| O=C(Oc1ccc([N+](=O)[O-])cc1)N1CCN(Cc2cccc(Oc3cc(Cl)cc(Cl)c3)c2)CC1 | 0% | > 100000 nM | > 100000 nM | > 100000 nM | > 100000 nM |  |  |  |  |  |
| O=C(Oc1ccc([N+](=O)[O-])cc1)N1CCN(Cc2cccc(Oc3cccc(C(F)(F)F)c3)c2)CC1 | 57% | 300 nM | 14400 nM | 320 nM | 5 nM |  |  |  |  |  |
| Cc1ccc(Oc2cccc(CN3CCN(C(=O)Oc4ccc([N+](=O)[O-])cc4)CC3)c2)cc1 | 70% | 500 nM | 3000 nM | 1130 nM | 40 nM |  |  |  |  |  |
| O=C(Oc1ccc([N+](=O)[O-])cc1)N1CCN(Cc2cccc(Oc3ccccc3)c2)CC1 | 50% |  | > 50000 nM | 50 nM | 13 nM | inactive | inactive | inactive | Non-toxic | inactive |
| COc1ccc(Oc2cccc(CN3CCN(C(=O)Oc4ccc([N+](=O)[O-])cc4)CC3)c2)cc1 | 60% | 130 nM | 2900 nM | 460 nM | 90 nM |  |  |  |  |  |
| O=C(Oc1ccc([N+](=O)[O-])cc1)N1CCN(Cc2cccc(Oc3ccccn3)c2)CC1 | 73% | 50 nM | 1270 nM | 60 nM | 40 nM |  |  |  |  |  |
| O=C(Oc1ccc([N+](=O)[O-])cc1)N1CCN(Cc2ccc(-c3ccccc3OC(F)(F)F)o2)CC1 | 81% | 70 nM | 570 nM | 180 nM | 5 nM |  |  |  |  |  |
